Assay results from article PMC8546901 (Chembiochem : a European journal of chemical biology, 2021).
Numbering of substitutions follows the chain as printed.

How the values were obtained:
RGS17-RH [1] = molecular target: T1, RGS17-RH (Homo sapiens, UniProt Q9UGC6); experiment: 1H-15N HSQC NMR fragment titration, chemical shift perturbation KD; type: binding; settings: calculated from KD and number of heavy atoms
T1 sequence (Q9UGC6 72-206): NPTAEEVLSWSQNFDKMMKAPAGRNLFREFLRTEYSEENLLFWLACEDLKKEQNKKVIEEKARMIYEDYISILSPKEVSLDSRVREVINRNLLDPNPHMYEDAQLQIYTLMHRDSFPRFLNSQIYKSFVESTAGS
Outline: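 100 μM ¹⁵N-RGS17-RH was titrated with fragment from 100 μM up to its solubility limit (generally 2–10 mM) in phosphate buffer, pH 7.6, and ¹H-¹⁵N HSQC spectra were recorded. CSP was taken as the distance between control and treated peak centres. Per-residue KD came from a quadratic binding fit and was averaged over residues. LE = (−2.3039·R·T/HA)·log(KD).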

RGS4-RH = molecular target: T2, RGS4-RH (Homo sapiens, UniProt P49798); experiment: 1H-15N HSQC NMR binding to RGS4-RH; settings: 1H-15N HSQC with RGS4-RH
T2 sequence (P49798 51-179): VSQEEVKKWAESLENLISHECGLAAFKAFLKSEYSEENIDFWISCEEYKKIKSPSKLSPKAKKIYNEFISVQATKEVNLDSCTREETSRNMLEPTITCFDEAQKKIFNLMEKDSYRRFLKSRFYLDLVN
Outline: (§1)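 ¹⁵N-labelled RH domains (wild-type RGS4, or RGS17 with the C117S point mutation) were expressed in E. coli BL21-CodonPlus(DE3)-RIPL in M9 medium with 1 g/L ¹⁵NH₄Cl. The His₆ tag was removed with TEV protease, and protein was purified by Ni-IMAC and size exclusion. ¹H-¹⁵N HSQC spectra were recorded with fragment at 1 mM in 1% DMSO and overlaid on 1% DMSO control spectra.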

RGS17-RH C117S = molecular target: T3, RGS17-RH C117S (Homo sapiens, UniProt Q9UGC6, C117S); experiment: 1H-15N HSQC NMR binding to RGS17-RH C117S mutant; settings: 1H-15N HSQC with RGS17-RH C117S mutant
T3 sequence (Q9UGC6 72-206 C117S): T1 sequence (Q9UGC6 72-206) with C46S
Outline: as §1

[2] = molecular target: T4, RGS17-RH GAP activity towards Gαi1 (R178M, A326S) (Homo sapiens, UniProt Q9UGC6); experiment: Malachite green GAP activity assay; type: biochemical; settings: 1 mM fragment, 4.5 μM RGS17-RH
T4 sequence (Q9UGC6 72-206): T1 sequence (Q9UGC6 72-206)
Outline: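 Free phosphate from GTP hydrolysis was detected colorimetrically with malachite green. Final concentrations were 300 μM GTP, 4.5 μM tag-free RGS17-RH and 1 mM fragment. Mean of n=3 independent experiments ± SEM.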

RGS17-RH [3] = molecular target: T1, RGS17-RH; experiment: Differential scanning fluorimetry; type: binding; settings: 1 mM fragment, 10 μM RGS17-RH
Outline: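 10 μM RGS17-RH was incubated 30 min at ambient temperature with 1 mM fragment or DMSO control. 2X Sypro Orange was then added, and fluorescence was recorded from 20 to 80 °C. Tm was calculated from the melt curves. Mean of n=3 ± S.E.M.; one-way ANOVA with multiple comparisons.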

RGS17-RH [4] = molecular target: T1, RGS17-RH; experiment: DACM cysteine labeling of RGS17-RH after pre-incubation; type: biochemical; settings: 10-fold molar excess compound (20 μM) over 2 μM RGS17-RH, 30 min pre-incubation
Outline: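 RGS17-RH, or buffer alone, was pre-incubated 30 min at ambient temperature with compound (final 2 μM protein, 20 μM compound; NEM as comparator). The buffer was 20 mM K₂HPO₄, 100 mM NaCl, 2 mM NaN₃, pH 7.6. DACM was then added, and fluorescence (ex 385/em 440 nm) was read for 1,000 s. Slopes were normalised to no-protein (0%) and protein without compound (100%). Mean of n=3 ± S.D.; one-way ANOVA.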

Row | SMILES | L.E. (ligand efficiency) (RGS17-RH [1]) | RGS4 Binding (RGS4-RH) | RGS C117S Binding (RGS17-RH C117S) | effect on melting temperature of RGS17-RH (in words) (RGS17-RH [3]) | also measured
1 | CSc1cc(-c2ccc(F)cc2)[nH]n1 [Fragment 5] | 0.23 | – | – | – | RGS4 Binding (RGS4-RH; listed as 5): No; RGS4 Binding (RGS4-RH; listed as fragment 5): did not bind; RGS C117S Binding (RGS17-RH C117S; listed as 5): No; RGS C117S Binding (RGS17-RH C117S; listed as fragment 5): did not bind
2 | Oc1ccc(Sc2ccc(O)cc2)cc1 [Fragment 4] | 0.31 | Yes | Yes | melting temperature could not be accurately determined | inhibition of RGS17-RH GAP activity ([2]; 300 μM GTP): ~20%
3 | OCCCCn1cnc2cc(Cl)c(Cl)cc21 [Fragment 6] | 0.25 | Yes | Yes | not statistically significant | inhibition of RGS17-RH GAP activity (in words) ([2]; one-way ANOVA): lack of appreciable RGS17-RH GAP inhibition
4 | CCN1C(=O)C=CC1=O [N-ethyl maleimide (NEM), N-ethyl maleimide, reference compound] | – | – | – | – | DACM labeling of RGS17-RH after pre-incubation (RGS17-RH [4]): decreased DACM labeling
5 | OCCCCCOc1ccc(Cl)cc1 [Fragment 7] | 0.25 | Yes | Yes | – | –
